Assays:
[1] = biological target: T1, Alpha-1B adrenergic receptor (Homo sapiens) (UniProt P35368); assay: The binding affinity was evaluated on cloned human Alpha-1B adrenergic receptor expressed in chinese hamster ovary(CHO) cells by using [3H]prazosin as radioligand.; format: cell-based
T1 sequence (whole entry): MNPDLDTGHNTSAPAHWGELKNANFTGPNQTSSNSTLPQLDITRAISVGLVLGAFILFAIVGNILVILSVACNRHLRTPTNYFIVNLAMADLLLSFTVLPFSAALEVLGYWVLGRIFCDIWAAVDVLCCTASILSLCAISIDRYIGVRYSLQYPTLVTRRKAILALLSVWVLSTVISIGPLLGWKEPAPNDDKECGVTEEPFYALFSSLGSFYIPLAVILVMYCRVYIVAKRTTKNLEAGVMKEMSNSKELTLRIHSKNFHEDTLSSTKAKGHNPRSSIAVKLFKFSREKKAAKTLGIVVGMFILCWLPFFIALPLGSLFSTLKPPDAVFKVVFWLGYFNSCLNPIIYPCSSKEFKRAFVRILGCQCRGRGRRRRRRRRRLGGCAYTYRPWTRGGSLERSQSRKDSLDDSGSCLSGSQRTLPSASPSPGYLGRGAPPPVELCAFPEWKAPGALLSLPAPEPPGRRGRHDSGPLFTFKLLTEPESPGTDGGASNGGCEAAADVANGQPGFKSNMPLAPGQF
Summary of the method: (§1)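 Membranes (30 μg protein) from CHO cells stably expressing each human α1 subtype, in 50 mM Tris-HCl pH 7.4. Incubated with 0.1–0.4 nM [3H]prazosin for 30 min at 25 °C, competitor 1 pM–10 μM. Nonspecific binding with 10 μM phentolamine. Ki by Cheng-Prusoff. 2–3 experiments in triplicate.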

[2] = biological target: T2, Alpha-1D adrenergic receptor (Homo sapiens) (UniProt P25100); assay: The binding affinity was evaluated on cloned human Alpha-1D adrenergic receptor expressed in chinese hamster ovary(CHO) cells by using [3H]-prazosin as radioligand.; format: cell-based; summary of the method: as §1
T2 sequence (whole entry): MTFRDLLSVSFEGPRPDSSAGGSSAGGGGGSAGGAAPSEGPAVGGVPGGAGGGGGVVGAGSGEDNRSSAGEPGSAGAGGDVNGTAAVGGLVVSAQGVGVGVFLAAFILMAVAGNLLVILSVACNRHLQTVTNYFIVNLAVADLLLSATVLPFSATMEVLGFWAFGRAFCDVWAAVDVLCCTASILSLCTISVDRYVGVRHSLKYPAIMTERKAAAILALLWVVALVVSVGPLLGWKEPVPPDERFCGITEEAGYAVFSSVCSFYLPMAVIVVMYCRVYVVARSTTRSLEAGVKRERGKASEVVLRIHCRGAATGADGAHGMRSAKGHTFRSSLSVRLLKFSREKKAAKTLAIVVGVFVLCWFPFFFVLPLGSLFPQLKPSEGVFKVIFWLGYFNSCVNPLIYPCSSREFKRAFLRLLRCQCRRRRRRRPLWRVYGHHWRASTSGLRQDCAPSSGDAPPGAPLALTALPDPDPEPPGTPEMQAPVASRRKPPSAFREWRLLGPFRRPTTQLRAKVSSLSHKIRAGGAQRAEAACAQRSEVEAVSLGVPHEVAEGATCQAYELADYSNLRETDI

[3] = biological target: T3, Alpha-1A adrenergic receptor (Rattus norvegicus) (UniProt P43140); assay: Antagonist affinity was expressed as apparent pKb at Alpha-1A adrenergic receptor on isolated rat prostatic vas deferens (alpha1A).; format: functional, tissue-based
T3 sequence (whole entry): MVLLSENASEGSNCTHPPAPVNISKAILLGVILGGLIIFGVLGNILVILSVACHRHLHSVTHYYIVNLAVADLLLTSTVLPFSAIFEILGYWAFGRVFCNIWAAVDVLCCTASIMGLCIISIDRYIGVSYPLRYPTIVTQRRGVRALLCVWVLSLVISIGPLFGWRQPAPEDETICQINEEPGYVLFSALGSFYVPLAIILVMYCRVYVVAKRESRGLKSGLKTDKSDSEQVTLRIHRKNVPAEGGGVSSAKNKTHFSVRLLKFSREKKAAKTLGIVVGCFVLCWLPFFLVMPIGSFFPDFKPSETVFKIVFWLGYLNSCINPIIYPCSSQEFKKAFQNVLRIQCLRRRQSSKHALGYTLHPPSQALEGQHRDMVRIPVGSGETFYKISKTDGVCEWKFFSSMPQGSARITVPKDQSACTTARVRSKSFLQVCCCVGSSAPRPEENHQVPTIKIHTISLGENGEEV
Summary of the method: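 Rat prostatic vas deferens in Tyrode with 0.1 μM cocaine. Equilibrated 60 min, primed twice with 10 μM noradrenaline, then a control cumulative (–)-noradrenaline curve recorded isometrically. Antagonist equilibrated 30 min before a repeat curve. Apparent pKb = log(DR−1) − log[B], with DR as the ratio of agonist EC50 with/without antagonist. 2–3 antagonist concentrations, each tested four times.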

[4] = biological target: T2, Alpha-1D adrenergic receptor (Homo sapiens); assay: The binding affinity was evaluated on cloned human alpha-1D adrenergic receptor expressed in chinese hamster ovary(CHO) cells by using [3H]prazosin as radioligand.; format: cell-based; summary of the method: as §1
[5] = biological target: T1, Alpha-1B adrenergic receptor (Homo sapiens); assay: The binding affinity was evaluated on cloned human alpha-1B adrenergic receptor expressed in chinese hamster ovary(CHO) cells by using [3H]prazosin as radioligand.; format: cell-based; summary of the method: as §1
[6] = system: Alpha-1B adrenergic receptor (Cavia porcellus); assay: Antagonist affinity was expressed as apparent pKb at alpha-1B adrenergic receptor on isolated Guinea pig spleen (Alpha-1B adrenergic receptor)
[7] = biological target: T4, Alpha-1A adrenergic receptor (Homo sapiens) (UniProt P35348); assay: The binding affinity was evaluated on cloned human alpha-1A adrenergic receptor expressed in chinese hamster ovary(CHO) cells by using [3H]prazosin as radioligand.; format: cell-based; summary of the method: as §1
T4 sequence (whole entry): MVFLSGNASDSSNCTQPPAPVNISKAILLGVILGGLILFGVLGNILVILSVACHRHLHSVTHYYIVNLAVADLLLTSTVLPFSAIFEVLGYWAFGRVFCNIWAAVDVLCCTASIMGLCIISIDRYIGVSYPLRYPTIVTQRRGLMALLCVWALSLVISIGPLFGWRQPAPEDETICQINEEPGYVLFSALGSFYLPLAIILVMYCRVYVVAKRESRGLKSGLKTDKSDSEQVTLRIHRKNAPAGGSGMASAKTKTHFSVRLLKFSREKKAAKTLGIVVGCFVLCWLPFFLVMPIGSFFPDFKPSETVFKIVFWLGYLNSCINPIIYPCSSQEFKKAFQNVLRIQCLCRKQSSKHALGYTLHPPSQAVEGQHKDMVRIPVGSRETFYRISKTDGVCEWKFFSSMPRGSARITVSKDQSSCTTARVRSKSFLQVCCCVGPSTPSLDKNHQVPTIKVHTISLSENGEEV

[8] = biological target: Adrenergic receptor alpha-2 (Rattus norvegicus) (UniProt P22086+P19328+P22909); assay: The binding affinity was evaluated on Alpha-2 adrenergic receptor expressed in rat cortex by using [3H]rauwolscine as radioligand.
Summary of the method: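 Male Sprague-Dawley rat cerebral cortex membranes, washed in Tris-HCl pH 7.4 and resuspended with 10 μM pargyline and 0.1% ascorbic acid. Incubated 30 min at 25 °C with 0.5–1.5 nM [3H]rauwolscine. Nonspecific binding with 10 μM phentolamine. Filtration on PEI-treated filters. Ki by Cheng-Prusoff. 2–3 experiments in triplicate.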

COc1cccc(OC)c1OCCNCCOc1ccccc1OCc1ccccc1 showed a pKi [1] of 9.27, a pKi [2] of 10.2 and a pKb [3] of 8.39.
In the case of COc1cccc(OC)c1OCCNCC1C(=O)c2ccccc2OC1c1ccccc1 (stereo unspecified), the pKi [4] is reported as 7.93, the pKi [5] is reported as 6.84 and the pKb [6] is reported as 6.05. For the same molecule, the pKi [7] was 9.22.
COc1cccc(OC)c1OCCNCC1Oc2ccccc2CC1c1ccccc1 (stereo in doubt; 7) gave a pKi [1] of 6.58, a pKi [8] of under 6 and a pKi [2] of 7.28. It also gave a pKb [3] of 7.36.
